Assay results: ChEMBL document CHEMBL1153769, “Novel modified steroid derivatives of androstanolone as chemotherapeutic anti-cancer agents” (Eur J Med Chem, 2009)
pIC50: −log10 of the molar value.

Assays:
[1] = species on record: Mus musculus; assay: Toxicity in mouse EAC cells transplanted Swiss albino mouse assessed as induction of hypothermia; assay type: organism-based; settings: ehrlich
[2] = system: Mus musculus; assay: Toxicity in mouse EAC cells transplanted Swiss albino mouse assessed as change in total WBC content at 25 mg/kg. ip dissolved in DMSO for 14 days measured after final dose by 18 hrs fasting; assay type: organism-based, Ehrlich; set-up: dose 25 mg/kg, route intraperitoneal; settings: in vivo
How it was run: (§1)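 Mice (n = 5/group) given 2×10⁶ EAC cells in 0.2 ml i.p. Treatment was 25 mg/kg b.wt. i.p. in DMSO, every other day for 14 days. Animals were fasted 18 h after the last dose, then sacrificed. Tumour volume, haemoglobin, haematocrit, total WBC and body weight recorded. Normal and untreated EAC groups served as controls. Mean ± SE.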

[3] = system: Mus musculus; assay: Toxicity in mouse EAC cells transplanted Swiss albino mouse assessed as change in hematocrit content at 25 mg/kg. ip dissolved in DMSO for 14 days measured after final dose by 18 hrs fasting; assay type: organism-based, Ehrlich; set-up: dose 25 mg/kg, route intraperitoneal; settings: in vivo; how it was run: as §1
[4] = system: HepG2; assay: Antitumor activity against human HepG2 cells incubated with drug dissolved in olive oil after 72 hrs by MTT assay; assay type: functional, cell-based; settings: HepG2, 72 h
How it was run: (§2)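 HepG2 cells (trypan blue viability >97%) grown in RPMI-1640 with L-glutamine and 10% fetal calf serum, seeded at 3×10³ cells/well. Compounds in olive oil or DMSO were tested at 10, 50 and 100 for 24, 48 and 72 h. MTT (0.5 mg/ml) added, formazan dissolved in DMSO, OD read at 570 nm (ref 690 nm). Reported as % growth inhibition vs control; run in triplicate.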

[5] = system: Mus musculus; assay: Toxicity in mouse EAC cells transplanted Swiss albino mouse assessed as decrease in body weight at 25 mg/kg. ip dissolved in DMSO for 14 days measured after final dose by 18 hrs fasting; assay type: organism-based, Ehrlich; set-up: dose 25 mg/kg, route intraperitoneal; scale not given: the % may be the effect or the level left; settings: in vivo; how it was run: as §1
[6] = species on record: Mus musculus; assay: Toxicity in mouse EAC cells transplanted Swiss albino mouse assessed as induction of errection of hair; assay type: organism-based; settings: ehrlich
[7] = system: HepG2; assay: Antitumor activity against human HepG2 cells incubated with drug dissolved in olive oil after 48 hrs by MTT assay; assay type: functional, cell-based; settings: HepG2, 48 h; how it was run: as §2
[8] = system: Mus musculus; assay: Toxicity in mouse EAC cells transplanted Swiss albino mouse assessed as change in hemoglobin content at 25 mg/kg. ip dissolved in DMSO for 14 days measured after final dose by 18 hrs fasting; assay type: organism-based, Ehrlich; set-up: dose 25 mg/kg, route intraperitoneal; settings: in vivo; how it was run: as §1
[9] = species on record: Mus musculus; assay: Toxicity in mouse EAC cells transplanted Swiss albino mouse assessed as loss of appetite; assay type: organism-based; settings: ehrlich
[10] = system: HepG2; assay: Antitumor activity against human HepG2 cells incubated with drug dissolved in DMSO after 48 hrs by MTT assay; assay type: functional, cell-based; settings: HepG2, 48 h; how it was run: as §2
[11] = Antitumor activity in mouse EAC cells transplanted in Swiss albino mouse assessed as decrease in tumor volume at 25 mg/kg. ip dissolved in DMSO for 14 days measured after final dose by 18 hrs fasting; assay type: functional, Ehrlich; set-up: unit not given here; settings: route intraperitoneal; how it was run: as §1
[12] = system: HepG2; assay: Antitumor activity against human HepG2 cells incubated with drug dissolved in DMSO after 72 hrs by MTT assay; assay type: functional, cell-based; settings: HepG2, 72 h; how it was run: as §2
[13] = species on record: Mus musculus; assay: Toxicity in mouse EAC cells transplanted Swiss albino mouse assessed as induction of dizziness; assay type: organism-based; settings: ehrlich
[14] = system: Mus musculus; assay: Toxicity in mouse EAC cells transplanted Swiss albino mouse assessed as change in hematocrit content at 20 mg/kg. ip dissolved in DMSO for 14 days measured after final dose by 18 hrs fasting; assay type: organism-based, Ehrlich; set-up: dose 20 mg/kg, route intraperitoneal; settings: in vivo
How it was run: (§3)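 Reference-drug group (n = 5): mice given 2×10⁶ EAC cells in 0.2 ml i.p., then 20 mg/kg b.wt. for 14 days. Fasted 18 h after the last dose, then sacrificed. Tumour volume, haemoglobin, haematocrit, total WBC and body weight measured against normal and untreated EAC groups. Mean ± SE.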

[15] = system: Mus musculus; assay: Toxicity in mouse EAC cells transplanted Swiss albino mouse assessed as decrease in body weight at 20 mg/kg. ip dissolved in DMSO for 14 days measured after final dose by 18 hrs fasting; assay type: functional, Ehrlich; set-up: scale not given: the % may be the effect or the level left; settings: route intraperitoneal; how it was run: as §3
[16] = system: Mus musculus; assay: Toxicity in mouse EAC cells transplanted Swiss albino mouse assessed as change in total WBC content at 20 mg/kg. ip dissolved in DMSO for 14 days measured after final dose by 18 hrs fasting; assay type: organism-based, Ehrlich; set-up: dose 20 mg/kg, route intraperitoneal; settings: in vivo; how it was run: as §3
[17] = Antitumor activity in mouse EAC cell transplanted in Swiss albino mouse assessed as decrease in tumor volume at 20 mg/kg. ip dissolved in DMSO for 14 days measured after final dose by 18 hrs fasting; assay type: functional, Ehrlich; settings: route intraperitoneal; how it was run: as §3

Question: Which Activity [1] does the source give for `CC(=O)O[C@H]1CC[C@H]2[C@@H]3CC[C@H]4Cc5c(C#N)c(N)n(-c6ccccc6)c(=S)c5C[C@]4(C)[C@H]3CC[C@]12C` here?
Answer: Its Activity is “Non-toxic”.

Question: What about the Activity [2] of the same molecule?
Answer: The Activity was 5.75 /10'3mm'-3.

Question: What about the Activity [3] of the same molecule?
Answer: The Activity was 33.8%.

Question: And the pIC50 [4]?
Answer: Its pIC50 is 4.40.

Question: What about the Activity [5] of the same molecule?
Answer: The Activity was 18%.

Question: And the Activity [6]?
Answer: Its Activity is “Non-toxic”.

Question: And the pIC50 [7]?
Answer: The pIC50 was 4.32.

Question: And the Activity [8]?
Answer: The Activity was 12.6%.

Question: And the Activity [9]?
Answer: Its Activity is “Non-toxic”.

Question: What about the pIC50 [10] of the same molecule?
Answer: Its pIC50 is less than 4.00.

Question: And the Activity [11]?
Answer: The Activity was 0.

Question: And the pIC50 [12]?
Answer: The pIC50 was less than 4.00.

Question: And the Activity [13]?
Answer: Its Activity is “Non-toxic”.

Question: With `COc1ccc(C2Oc3nc(N)c(C#N)c(N)c3C3=C2C[C@@]2(C)[C@@H](CC[C@@H]4[C@@H]2CC[C@]2(C)[C@@H](OC(C)=O)CC[C@@H]42)C3)cc1` (some centres undefined) as the molecule, how does the Activity [1] read?
Answer: The Activity was “Non-toxic”.

Question: What about the Activity [2] of the same molecule?
Answer: The Activity was 7.35 /10'3mm'-3.

Question: What about the Activity [3] of the same molecule?
Answer: Its Activity is 38.3%.

Question: What about the pIC50 [4] of the same molecule?
Answer: Its pIC50 is 4.39.

Question: What about the Activity [5] of the same molecule?
Answer: The Activity was 21.5%.

Question: What about the Activity [6] of the same molecule?
Answer: Its Activity is “Non-toxic”.

Question: And the pIC50 [7]?
Answer: The pIC50 was 4.32.

Question: What about the Activity [8] of the same molecule?
Answer: Its Activity is 12.65%.

Question: And the Activity [9]?
Answer: The Activity was “Non-toxic”.

Question: What about the pIC50 [10] of the same molecule?
Answer: Its pIC50 is 4.02.

Question: What about the Activity [11] of the same molecule?
Answer: The Activity was 0.

Question: And the pIC50 [12]?
Answer: Its pIC50 is less than 4.00.

Question: And the Activity [13]?
Answer: Its Activity is “Non-toxic”.

Question: For `CC(=O)O[C@H]1CC[C@H]2[C@@H]3CC[C@H]4CNC(=O)CC[C@]4(C)[C@H]3CC[C@]12C`, which Activity [1] is on record?
Answer: Its Activity is “Non-toxic”.

Question: What about the Activity [2] of the same molecule?
Answer: The Activity was 6.46 /10'3mm'-3.

Question: What about the Activity [3] of the same molecule?
Answer: Its Activity is 38.56%.

Question: What about the pIC50 [4] of the same molecule?
Answer: Its pIC50 is 4.46.

Question: And the Activity [5]?
Answer: The Activity was 20.33%.

Question: What about the Activity [6] of the same molecule?
Answer: Its Activity is “Non-toxic”.

Question: What about the pIC50 [7] of the same molecule?
Answer: The pIC50 was 4.33.

Question: What about the Activity [8] of the same molecule?
Answer: The Activity was 12.96%.

Question: What about the Activity [9] of the same molecule?
Answer: The Activity was “Non-toxic”.

Question: What about the pIC50 [10] of the same molecule?
Answer: Its pIC50 is 4.38.

Question: What about the Activity [11] of the same molecule?
Answer: The Activity was 0.

Question: And the pIC50 [12]?
Answer: The pIC50 was 4.40.

Question: What about the Activity [13] of the same molecule?
Answer: Its Activity is “Non-toxic”.

Question: Which results are given for `CC(=O)O[C@H]1CC[C@H]2[C@@H]3CC[C@H]4CC5=C(C[C@]4(C)[C@H]3CC[C@]12C)C(c1ccccc1)OC(N)=C5C#N` (some centres undefined)?
Answer: Activity [1]: Non-toxic; Activity [2]: 5.9 /10'3mm'-3; Activity [3]: 36.6%; pIC50 [4]: 4.52; Activity [5]: 18.66%; Activity [6]: Non-toxic; pIC50 [7]: 4.34; Activity [8]: 12.5%; Activity [9]: Non-toxic; pIC50 [10]: 4.09; Activity [11]: 0; pIC50 [12]: 4.14; Activity [13]: Non-toxic

Question: What does the source list for `CC(=O)O[C@H]1CC[C@H]2[C@@H]3CC[C@H]4C/C(=N/n5c(-c6ccccc6)csc5=S)CC[C@]4(C)[C@H]3CC[C@]12C`?
Answer: Activity [1]: Non-toxic; Activity [2]: 5.66 /10'3mm'-3; Activity [3]: 42.7%; pIC50 [4]: 4.43; Activity [5]: 20%; Activity [6]: Non-toxic; pIC50 [7]: 4.33; Activity [8]: 10.7%; Activity [9]: Non-toxic; pIC50 [10]: 4.07; Activity [11]: 0; pIC50 [12]: 4.05; Activity [13]: Non-toxic

Question: What does the source list for `O=c1[nH]cc(F)c(=O)[nH]1` [FLUOROURACIL]?
Answer: Activity [14]: 10.73%; Activity [15]: 23%; Activity [16]: 6.4 /10'3mm'-3; Activity [17]: 0 mL⁻¹
